Assay results published in ChEMBL document CHEMBL1914422, “Activation of the c-Jun N-terminal kinase/activating transcription factor 3 (ATF3) pathway characterizes effective arylated diazeniumdiolate-based nitric oxide-releasing anticancer prodrugs” (J Med Chem, 2011).
Calls of active or inactive are those of the source. The calls are words filed in the database; no cut-off is given here.

Legend:
[1] = Chemical stability of the compound in aqueous phosphate buffered saline assessed as half life at pH 7.4 in presence of 4 mM glutathione; assay type: physicochemical; settings: gsh
NCI-H1703 [2] = assay: Antiproliferative activity against human NCI-H1703 cells after 72 hrs by MTT assay; assay type: functional, cell-based; settings: NCI-H1703, 72 h
How it was run: (§1)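 Compounds (10 mM DMSO stocks, final DMSO ≤0.1%) added at increasing concentrations in PBS, incubated 72 h at 37 °C. MTT read-out, six repeats per concentration, at least two independent experiments.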

NCI-H441 = assay: Antiproliferative activity against human NCI-H441 cells after 72 hrs by MTT assay; assay type: functional, cell-based; settings: NCI-H441, 72 h; how it was run: as §1
[3] = Antiproliferative activity against human NCI-H1373 cells after 72 hrs by MTT assay; assay type: functional, cell-based; settings: NCI-H1373, 72 h; how it was run: as §1
NCI-H2122 = assay: Antiproliferative activity against human NCI-H2122 cells after 72 hrs by MTT assay; assay type: functional, cell-based; settings: NCI-H2122, 72 h; how it was run: as §1
[4] = Antiproliferative activity against human NCI-H1944 cells after 72 hrs by MTT assay; assay type: functional, cell-based; settings: NCI-H1944, 72 h; how it was run: as §1
[5] = Activation of JNK phosphorylation at Thr183 and Tyr185 in human NCI-H1703 cells at 1 uM within 30 mins by Western blot analysis; assay type: cell-based
NCI-H1703 [6] = assay: Antitumor activity against human NCI-H1703 cells xenografted in athymic NCr nu/nu Charles river mouse assessed as reduction of tumor growth at 8 umol/kg, iv administered 3 times a week for 3 weeks relative to vehicle treated control; assay type: functional, organism-based
How it was run: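 H1703 xenografts (5×10^6 cells s.c., flank) in 7-week-old female athymic NCr-nu/nu mice, treated from tumor size ≥2×2×2 mm. Dosing i.v. (tail vein) three times weekly for 3 weeks in 2.25% P-123/PBS. Mice killed 2 h after the last dose; tumors excised and weighed. 13–15 mice/group; Mann-Whitney test against vehicle.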

Mus musculus [7] = assay: Toxicity in human NCI-H1703 cells xenografted athymic NCr nu/nu Charles river mouse assessed as change in body weight at 8 umol/kg, iv administered 3 times a week for 3 weeks (reference value: 22.2 +/- 0.4g); assay type: organism-based; settings: in vivo, 504 h
How it was run: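 Xenografted female athymic NCr-nu/nu mice (H1703, 5×10^6 cells s.c.) dosed i.v. three times weekly for 3 weeks in 2.25% P-123/PBS vehicle. Body weights recorded before each injection and compared with vehicle-treated controls at start and end.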

[8] = Activation of JNK phosphorylation in human NCI-H1703 cells assessed as increase in ATF3 protein level at 1 uM within 2 hrs by Western blot analysis; assay type: cell-based
[9] = Activation of JNK phosphorylation in human NCI-H1703 cells assessed as increase in ATF3 protein level at 1 uM by Western blot analysis; assay type: cell-based
NCI-H1703 [10] = assay: Induction of apoptosis in human NCI-H1703 cells assessed as PARP cleavage after 1 to 6 hrs by Western blot analysis; assay type: functional, cell-based
NCI-H1703 [11] = assay: Induction of apoptosis in human NCI-H1703 cells assessed as caspase 3 activation after 1 to 6 hrs by Western blot analysis; assay type: functional, cell-based
NCI-H1703 [12] = assay: Induction of apoptosis in human NCI-H1703 cells assessed as caspase 7 activation after 1 to 6 hrs by Western blot analysis; assay type: functional, cell-based
NCI-H1703 [13] = assay: Antitumor activity against human NCI-H1703 cells xenografted in NCr nu/nu Charles river mouse assessed as tissue death in tumor at 8 umol/kg, iv administered 3 times a week for 3 weeks by H and E staining method relative to control; assay type: functional, organism-based
How it was run: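 Female athymic NCr-nu/nu mice, 7 weeks old, received 5×10^6 H1703 cells s.c. in the flank. Once tumors reached ≥2×2×2 mm, dosing was i.v. by tail vein three times weekly for 3 weeks in 2.25% P-123/PBS vehicle. Tumors excised 2 h after the last dose, H&E stained, and scored for areas of cell death against vehicle controls.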

Mus musculus [14] = assay: Induction of JNK phosphorylation in human NCI-H1703 cells xenografted NCr nu/nu Charles river mouse tumor at 8 umol/kg, iv administered 3 times a week for 3 weeks by immunohistochemical analysis; assay type: functional, organism-based
How it was run: (§2)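 H1703 xenografts in female athymic NCr-nu/nu mice, dosed i.v. three times weekly for 3 weeks in 2.25% P-123/PBS. Tumors taken 2 h after the last dose were immunostained for phospho-SAPK/JNK and ATF3. Intensity graded negative, very weak, weak, moderate or strong.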

Mus musculus [15] = assay: Induction of JNK phosphorylation in human NCI-H1703 cells xenografted NCr nu/nu Charles river mouse tumor assessed as increase in ATF3 protein level at 8 umol/kg, iv administered 3 times a week for 3 weeks by immunohistochemical analysis; assay type: functional, organism-based; how it was run: as §2

Row | SMILES | t1/2 [1] | IC50 (NCI-H1703 [2]) | IC50 (NCI-H441) | IC50 [3] | IC50 (NCI-H2122) | IC50 [4] | Activity [5] | growth inhibition (GI) (NCI-H1703 [6]) | Activity (Mus musculus [7]) | Activity [8] | Activity [9] | Activity (NCI-H1703 [10]) | Activity (NCI-H1703 [11]) | Activity (NCI-H1703 [12]) | Activity (NCI-H1703 [13]) | Activity (Mus musculus [14]) | Activity (Mus musculus [15])
1 | CCOC(=O)N1CCCN(/[N+]([O-])=N/Oc2cc(OC)c([N+](=O)[O-])cc2[N+](=O)[O-])CC1 | 59.6 min | 1.82 µM | 3.15 µM | 3.08 µM | 10 µM | > 10 µM | inactive | – | – | – | – | – | – | – | – | – | –
2 | CCOC(=O)N1CCN(/[N+]([O-])=N/Oc2cc(OC)c([N+](=O)[O-])cc2[N+](=O)[O-])CC1 | 38.6 min | 1.57 µM | 2.5 µM | 2.1 µM | 5.78 µM | > 10 µM | inactive | – | – | – | – | – | – | – | – | – | –
3 | CCOC(=O)N1CCN(/[N+]([O-])=N/Oc2cc(C)c([N+](=O)[O-])cc2[N+](=O)[O-])CC1 | 71.5 min | 0.97 µM | 1.61 µM | 1.86 µM | 7 µM | > 10 µM | inactive | inactive | 24.5 g | inactive | inactive | inactive | inactive | inactive | inactive | inactive | inactive
